The target of experiment [1] is T1, Sphingosine kinase 1 (Homo sapiens, UniProt Q9NYA1). Nature of the experiment: Inhibition of recombinant sphingosine kinase 1 (unknown origin) expressed in HEK293 cells using sphingosine as substrate at 50 uM after 30 mins relative to control in presence of [gamma32P]-ATP. In short, it runs like this: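 Single-point inhibitor test at 50 μM with 250 μM ATP. […] Activity is reported as % of control, where control (100%) is activity with sphingosine alone. n = 3, mean ± SD.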

Experiment [2] concerns the target T2, Sphingosine kinase 2 (Homo sapiens) (UniProt Q9NRA0).
T2 sequence (whole entry): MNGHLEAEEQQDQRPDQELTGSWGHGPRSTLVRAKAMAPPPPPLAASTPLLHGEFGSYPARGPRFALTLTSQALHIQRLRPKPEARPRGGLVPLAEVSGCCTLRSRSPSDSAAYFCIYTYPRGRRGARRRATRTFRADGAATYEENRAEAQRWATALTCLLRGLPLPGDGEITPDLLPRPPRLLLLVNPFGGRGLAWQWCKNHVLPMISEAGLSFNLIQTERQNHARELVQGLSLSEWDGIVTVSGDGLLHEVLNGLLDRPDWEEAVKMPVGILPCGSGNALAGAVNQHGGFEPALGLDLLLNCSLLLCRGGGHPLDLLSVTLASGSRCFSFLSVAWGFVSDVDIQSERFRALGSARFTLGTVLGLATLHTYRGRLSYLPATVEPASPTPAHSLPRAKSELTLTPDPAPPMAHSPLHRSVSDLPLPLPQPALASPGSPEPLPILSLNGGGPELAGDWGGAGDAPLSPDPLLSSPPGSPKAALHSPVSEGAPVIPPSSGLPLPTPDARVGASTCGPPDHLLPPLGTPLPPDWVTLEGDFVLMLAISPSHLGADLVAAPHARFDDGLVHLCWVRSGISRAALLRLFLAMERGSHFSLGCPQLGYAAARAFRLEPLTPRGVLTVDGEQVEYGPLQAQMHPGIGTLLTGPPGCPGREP
Nature of the experiment: Inhibition of sphingosine kinase 2 (unknown origin) using sphingosine as substrate at 50 uM after 30 mins relative to control in presence of [gamma32P]-ATP.

Experiment [3] deals with T2, Sphingosine kinase 2 (Homo sapiens). Nature of the experiment: Activity at sphingosine kinase 2 (unknown origin) at 50 uM after 30 mins in presence of [gamma32P]-ATP.
The target in experiment [4] is T1, Sphingosine kinase 1. Nature of the experiment: Inhibition of recombinant sphingosine kinase 1 (unknown origin) expressed in HEK293 cells using sphingosine as substrate at 100 uM after 30 mins relative to control in presence of [gamma32P]-ATP.
For experiment [5], the target named is T1, Sphingosine kinase 1. Nature of the experiment: Inhibition of recombinant sphingosine kinase 1 (unknown origin) expressed in HEK293 cells using sphingosine as substrate after 30 mins in presence of [gamma32P]-ATP.
Experiment [6] has as its target T3, Sphingosine kinase 2 (Homo sapiens, UniProt Q9NRA0).
T3 sequence (Q9NRA0 whole entry): T2 sequence (whole entry)
Nature of the experiment: (§1) Inhibition of sphingosine kinase 2 (unknown origin) using sphingosine as substrate after 30 mins in presence of [gamma32P]-ATP. In short, it runs like this: (§2)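 Results are given as % of the sphingosine-only control, and IC50 was derived from the curve. n = 3, ± SD.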

In experiment [7] the target is T2, Sphingosine kinase 2 (Homo sapiens). The experiment is described as §1. A digest of the protocol:
as §2

[8] abbreviates: 100 uM, in the assay text read “at 100 uM” for “at 50 uM”.

Each structure is given as a SMILES string. pIC50: −log10 of the molar value. Activity calls are given as the source filed them. The calls are words filed in the database; no cut-off is given here.

T1 sequence (Q9NYA1 whole entry): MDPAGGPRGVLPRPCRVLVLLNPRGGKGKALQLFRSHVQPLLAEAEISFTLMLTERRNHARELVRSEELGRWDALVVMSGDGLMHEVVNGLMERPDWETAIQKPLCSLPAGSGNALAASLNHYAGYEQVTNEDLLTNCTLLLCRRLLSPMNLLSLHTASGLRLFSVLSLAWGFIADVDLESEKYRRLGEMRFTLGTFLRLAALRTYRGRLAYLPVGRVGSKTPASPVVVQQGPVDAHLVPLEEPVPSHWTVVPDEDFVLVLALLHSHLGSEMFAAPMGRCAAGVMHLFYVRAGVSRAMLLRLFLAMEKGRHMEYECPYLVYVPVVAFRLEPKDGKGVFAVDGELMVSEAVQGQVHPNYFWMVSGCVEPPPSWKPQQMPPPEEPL

As to `CCCCCc1cn(-c2ccc(CCN3CCC(O)CC3)cc2)nn1`, in experiment [1], the inhibition (in general, the drop in the measured response relative to a control, in per cent) was “inactive”.

Turning to `CCCCCCCCc1ccc(CCN2CCC[C@H]2CO)cc1`, the inhibition in experiment [2] (setting [8]) turned out to be 45.7%; in experiment [4], 72.2%. The result in experiment [3] was Active. Regarding `CCCCCCCCCCCCc1ccc(CCN2CCC[C@@H]2CO)cc1`, the figures for the pIC50 in experiment [5] and in experiment [6] were 5.28 and 5.30, respectively. The inhibition result in experiment [5] and in experiment [7] was “Dose-dependent effect” throughout. `CCCCCCCCc1cn(-c2ccc(CC[N+]3(C)CCCCC3)cc2)nn1`: the inhibition result in experiment [1] and in experiment [2] (50 uM) was “inactive” throughout. For the compound `CCCCc1cn(-c2ccc(CCN3CCC(O)CC3)cc2)nn1`, in experiment [1], the inhibition entry is “inactive”.

With `CCCCCCCCc1ccc(CCN2CC[C@H](O)C2)cc1`, in experiment [1], the inhibition entry is “Active”. On the same count and under the same terms, to `CCCCCCCCCCCCc1ccc(C(=O)N2CCC[C@H]2CO)cc1` belongs “inactive”. Regarding `CCCCc1cn(-c2ccc(CCN3CCCCC3)cc2)nn1`, in experiment [1], the inhibition result was “inactive”. Regarding `CCCCc1cn(-c2ccc(CC[N+]3(C)CCCCC3)cc2)nn1`, the inhibition result in experiment [1] and in experiment [2] (50 uM) was “inactive” each time.

`CCCCCCCCc1ccc(C(=O)Nc2ccc(CCO)cc2)cc1`: the inhibition result in experiment [1] was “inactive”. On the same count and under the same terms, in the case of `CCCCCCCCc1ccc(CCN2CCC(OC)CC2)cc1` it was “inactive”. As to `CCCCCCCCc1ccc(CCN2CCC(=O)CC2)cc1`, the inhibition entry in experiment [2] (50 uM) was “Active”. For `CCCCCCCCc1ccc(C[n+]2ccc(N3CCC(C)CC3)cc2)cc1`, the inhibition entry in experiment [1] is “inactive”. The inhibition entry in experiment [2] (50 uM) is “Active”. `CCCCCCCCCCCCc1ccc(CCN2CCC[C@H]2CO)cc1`: the inhibition in experiment [2] (setting [8]) came to 49.7%; in experiment [4] it was 49.9%. Moreover, the result in experiment [3] was Active.

`Cc1ccc(CCN2CCC(N=[N+]=[N-])CC2)cc1`: in experiment [1], the inhibition entry was “inactive”. As for `CCCCCc1cn(-c2ccc(CCN3CCCCC3)cc2)nn1`, in experiment [1], the inhibition result is “inactive”.

`CCCCCCCCc1cn(-c2ccc(CCO)cc2)nn1`: the inhibition result in experiment [1] is “inactive”.

Regarding `CCCCCCCCc1cn(-c2ccc(CCN3CCCCC3)cc2)nn1`, in experiment [1], the inhibition result was “inactive”.

Consider `CCCCCCCCc1ccc(-n2cc(-c3cccnc3)nn2)cc1`, for which the inhibition result in experiment [1] is “inactive”. On to `CCCCCc1cn(-c2ccc(CC[N+]3(C)CCCCC3)cc2)nn1`, for which the inhibition result in experiment [1] and in experiment [2] (50 uM) was “inactive” each time. As to `CCCCCCCCc1cn(-c2ccc(CCN3CCC(O)CC3)cc2)nn1`, the inhibition result in experiment [1] was “Active”.

As for `CCCCCCCCc1cn(-c2ccc(O)cc2)nn1`, the inhibition result in experiment [1] was “inactive”.

Take `CCCCCCCCc1ccc(CCN2CCC(N)CC2)cc1`: in experiment [5], the negative logarithm of the IC50 (pIC50) (commonly −log10 of the IC50, conventionally taken in molar units) was 4.77 and the inhibition entry was “Dose-dependent effect”. For `CCCCCCCCc1ccc(CCN2CCC(F)CC2)cc1`, the inhibition result in experiment [1] is “inactive”. Still for that read-out and setting: in the case of `Cc1ccc(CCN2CCC(O)CC2)cc1` it was “inactive”; in that of `CCCCCCCCc1ccc(C(=O)NCc2ccncc2)cc1`, “inactive”; in that of `CCCCCCCCc1ccc(CCCCN2CCC(O)CC2)cc1`, “Active”.

For the compound `CCCCCCCCc1ccc(CN2CCC(O)CC2)cc1`, the inhibition entry in experiment [1] is “Active”.

`CCCCCCCCCCCCc1ccc(C(=O)N2CCC(O)CC2)cc1`: the inhibition result in experiment [1] is “inactive”. `CCCCCCCCc1ccc(C(=O)N2CCC(O)CC2)cc1`: in experiment [1], the inhibition result was “inactive”. Same read-out and setting: in the case of `CCCCCCCCCCCCc1ccc(CCN2CCC(N)CC2)cc1` it was “inactive”; in that of `Cc1ccc(CCN2CCC[C@@H]2CO)cc1`, “inactive”; in that of `CCCCCCCCc1ccc(CCCN2CCC(O)CC2)cc1`, “Active”.

In the case of `CCCCCCCCc1ccc(CCc2ccc[n+](C)c2)cc1`, the inhibition entry in experiment [1] and in experiment [2] (50 uM) was “inactive” throughout. As to `CCCCCCCCc1ccc(CCN2CC[C@@H](O)C2)cc1`, the inhibition entry in experiment [1] is “Active”. The same measure, in the same setting: to `Cc1ccc(CCN2CCC(N)CC2)cc1` belongs “inactive”.

`CCCCCCCCc1ccc(CCc2cccnc2)cc1`: the inhibition entry in experiment [1] is “inactive”. As for `CCCCCCCCc1ccc(CCN2CCC(N=[N+]=[N-])CC2)cc1`, in experiment [1], the inhibition entry is “inactive”. For `CCCCCCCCc1ccc(CCN2CCC[C@@H]2CO)cc1`, the pIC50 in experiment [5] was 5.66; in experiment [6], 5.28. Also, the inhibition result in experiment [5] and in experiment [7] was “Dose-dependent effect” in each case. In the case of `CCCCCCCCc1ccc(C(=O)Nc2ccc(O)cc2)cc1`, the inhibition result in experiment [1] was “inactive”. The same measure, in the same setting: to `CCCCCCCCCCCCc1ccc(C(=O)N2CCC[C@@H]2CO)cc1` belongs “inactive”.

The values above are taken from ChEMBL document CHEMBL3085741, “Structure-activity relationships and molecular modeling of sphingosine kinase inhibitors” (J Med Chem, 2013).
